Assay results taken from ChEMBL document CHEMBL3271959, “Comparative stereochemistry in the aziridine ring openings of N-methylmitomycin A and 7-methoxy-1,2-(N-methylaziridino)mitosene” (J Med Chem, 1977).
Calls of active or inactive are those of the source. The rule behind the calls is not given here.

Legend:
P388 [1] = experiment: Antitumor activity against mouse P388 cells allografted in CDF1 mouse assessed as effect on median survival time at 0.2 mg/kg/day administered qd on day 1 and 5 relative to control; format: functional
Method in brief: (§1)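 Male CDF1 mice were implanted intraperitoneally with 10^6 P388 ascites cells. Treatment was given once daily on days 1 and 5 only. Groups were six mice each. Median survival time was taken for each group.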

Escherichia coli [2] = experiment: Toxicity in Escherichia coli W1709(lambda) at 0.2 ug/ml; format: organism-based; conditions: in vivo
Method in brief: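 Screened for induction of lytic activity by lambda-bacteriophage lysogenic in Escherichia coli, at 3.1, 0.8, 0.2, 0.05, 0.0125 and 0.003 ug/mL. The read-out was the ratio of plaques induced by the test compound to plaques in an untreated control. Wells where the compound was toxic to the culture were scored "T" instead of a ratio.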

P388 [3] = experiment: Antitumor activity against mouse P388 cells allografted in CDF1 mouse assessed as mouse survival at 0.4 mg/kg/day administered qd on day 1 and 5 measured on day 5; format: functional, organism-based; method in brief: as §1
Mus musculus [4] = experiment: Toxicity in CDF1 mouse allografted with mouse P388 cells assessed as change in weight at 0.8 mg/kg/day administered qd on day 1 and 5 (reference value: 3.4 g); format: organism-based; conditions: in vivo; method in brief: as §1
P388 [5] = experiment: Antitumor activity against mouse P388 cells allografted in CDF1 mouse assessed as mouse survival at 0.4 mg/kg/day administered qd on day 1 and 5 measured on day 30; format: functional, organism-based; method in brief: as §1
P388 [6] = experiment: Antitumor activity against mouse P388 cells allografted in CDF1 mouse assessed as mouse survival at 0.2 mg/kg/day administered qd on day 1 and 5 measured on day 5; format: functional, organism-based; method in brief: as §1
[7] = test system: Enterobacteria phage lambda; experiment: Induction of lambda phage lytic activity in Escherichia coli W1709(lambda) assessed as ratio of plaques in treated culture to control at 0.003 ug/ml preincubated for 90 mins followed by heart infusion broth and glucose addition measured after 120 mins; format: functional
P388 [8] = experiment: Antitumor activity against mouse P388 cells allografted in CDF1 mouse assessed as mouse survival at 0.1 mg/kg/day administered qd on day 1 and 5 measured on day 30; format: functional, organism-based; method in brief: as §1
P388 [9] = experiment: Antitumor activity against mouse P388 cells allografted in CDF1 mouse assessed as effect on median survival time at 3.2 mg/kg/day administered qd on day 1 and 5 relative to control; format: functional; method in brief: as §1
Mus musculus [10] = experiment: Toxicity in CDF1 mouse allografted with mouse P388 cells assessed as change in weight at 1.6 mg/kg/day administered qd on day 1 and 5 (reference value: 3.4 g); format: organism-based; conditions: in vivo; method in brief: as §1
Mus musculus [11] = experiment: Toxicity in CDF1 mouse allografted with mouse P388 cells assessed as change in weight at 3.2 mg/kg/day administered qd on day 1 and 5 (reference value: 3.4 g); format: organism-based; conditions: in vivo; method in brief: as §1
Mus musculus [12] = experiment: Toxicity in CDF1 mouse allografted with mouse P388 cells assessed as change in weight at 0.2 mg/kg/day administered qd on day 1 and 5 (reference value: 3.4 g); format: organism-based; conditions: in vivo; method in brief: as §1
P388 [13] = experiment: Antitumor activity against mouse P388 cells allografted in CDF1 mouse assessed as mouse survival at 3.2 mg/kg/day administered qd on day 1 and 5 measured on day 5; format: functional, organism-based; method in brief: as §1
[14] = test system: Enterobacteria phage lambda; experiment: Induction of lambda phage lytic activity in Escherichia coli W1709(lambda) assessed as ratio of plaques in treated culture to control at 0.0125 ug/ml preincubated for 90 mins followed by heart infusion broth and glucose addition measured after 120 mins; format: functional
P388 [15] = experiment: Antitumor activity against mouse P388 cells allografted in CDF1 mouse assessed as effect on median survival time at 0.8 mg/kg/day administered qd on day 1 and 5 relative to control; format: functional; method in brief: as §1
Mus musculus [16] = experiment: Toxicity in CDF1 mouse allografted with mouse P388 cells assessed as change in weight at 0.4 mg/kg/day administered qd on day 1 and 5 (reference value: 3.4 g); format: organism-based; conditions: in vivo; method in brief: as §1
P388 [17] = experiment: Antitumor activity against mouse P388 cells allografted in CDF1 mouse assessed as mouse survival at 0.2 mg/kg/day administered qd on day 1 and 5 measured on day 30; format: functional, organism-based; method in brief: as §1
P388 [18] = experiment: Antitumor activity against mouse P388 cells allografted in CDF1 mouse assessed as effect on median survival time at 0.4 mg/kg/day administered qd on day 1 and 5 relative to control; format: functional; method in brief: as §1
Mus musculus [19] = experiment: Toxicity in CDF1 mouse allografted with mouse P388 cells assessed as change in weight at 0.1 mg/kg/day administered qd on day 1 and 5 (reference value: 3.4 g); format: organism-based; conditions: in vivo; method in brief: as §1
[20] = test system: Enterobacteria phage lambda; experiment: Induction of lambda phage lytic activity in Escherichia coli W1709(lambda) assessed as ratio of plaques in treated culture to control at 0.05 ug/ml preincubated for 90 mins followed by heart infusion broth and glucose addition measured after 120 mins; format: functional
P388 [21] = experiment: Antitumor activity against mouse P388 cells allografted in CDF1 mouse assessed as mouse survival at 1.6 mg/kg/day administered qd on day 1 and 5 measured on day 30; format: functional, organism-based; method in brief: as §1
P388 [22] = experiment: Antitumor activity against mouse P388 cells allografted in CDF1 mouse assessed as mouse survival at 0.1 mg/kg/day administered qd on day 1 and 5 measured on day 5; format: functional, organism-based; method in brief: as §1
P388 [23] = experiment: Antitumor activity against mouse P388 cells allografted in CDF1 mouse assessed as effect on median survival time at 1.6 mg/kg/day administered qd on day 1 and 5 relative to control; format: functional; method in brief: as §1
Escherichia coli [24] = experiment: Toxicity in Escherichia coli W1709(lambda) at 0.05 ug/ml; format: organism-based; conditions: in vivo
P388 [25] = experiment: Antitumor activity against mouse P388 cells allografted in CDF1 mouse assessed as mouse survival at 1.6 mg/kg/day administered qd on day 1 and 5 measured on day 5; format: functional, organism-based; method in brief: as §1
P388 [26] = experiment: Antitumor activity against mouse P388 cells allografted in CDF1 mouse assessed as effect on median survival time at 0.1 mg/kg/day administered qd on day 1 and 5 relative to control; format: functional; method in brief: as §1
P388 [27] = experiment: Antitumor activity against mouse P388 cells allografted in CDF1 mouse assessed as mouse survival at 0.8 mg/kg/day administered qd on day 1 and 5 measured on day 5; format: functional, organism-based; method in brief: as §1
Escherichia coli [28] = experiment: Toxicity in Escherichia coli W1709(lambda) at 0.0125 ug/ml; format: organism-based; conditions: in vivo
P388 [29] = experiment: Antitumor activity against mouse P388 cells allografted in CDF1 mouse assessed as mouse survival at 0.8 mg/kg/day administered qd on day 1 and 5 measured on day 30; format: functional, organism-based; method in brief: as §1
P388 [30] = experiment: Antitumor activity against mouse P388 cells allografted in CDF1 mouse assessed as mouse survival at 3.2 mg/kg/day administered qd on day 1 and 5 measured on day 30; format: functional, organism-based; method in brief: as §1
[31] = test system: Enterobacteria phage lambda; experiment: Induction of lambda phage lytic activity in Escherichia coli W1709(lambda) assessed as ratio of plaques in treated culture to control at 3.1 ug/ml preincubated for 90 mins followed by heart infusion broth and glucose addition measured after 120 mins; format: functional
[32] = test system: Enterobacteria phage lambda; experiment: Induction of lambda phage lytic activity in Escherichia coli W1709(lambda) assessed as ratio of plaques in treated culture to control at 0.8 ug/ml preincubated for 90 mins followed by heart infusion broth and glucose addition measured after 120 mins; format: functional
Escherichia coli [33] = experiment: Toxicity in Escherichia coli W1709(lambda) at 3.1 ug/ml; format: organism-based; conditions: in vivo
[34] = test system: Enterobacteria phage lambda; experiment: Induction of lambda phage lytic activity in Escherichia coli W1709(lambda) assessed as ratio of plaques in treated culture to control at 0.2 ug/ml preincubated for 90 mins followed by heart infusion broth and glucose addition measured after 120 mins; format: functional
P388 [35] = experiment: Antitumor activity against mouse P388 cells allografted in CDF1 mouse assessed as mouse survival at 6.4 mg/kg/day administered qd on day 1 and 5 measured on day 30; format: functional, organism-based; method in brief: as §1
P388 [36] = experiment: Antitumor activity against mouse P388 cells allografted in CDF1 mouse assessed as effect on median survival time at 6.4 mg/kg/day administered qd on day 1 and 5 relative to control; format: functional; method in brief: as §1
P388 [37] = experiment: Antitumor activity against mouse P388 cells allografted in CDF1 mouse assessed as mouse survival at 6.4 mg/kg/day administered qd on day 1 and 5 measured on day 5; format: functional, organism-based; method in brief: as §1
Mus musculus [38] = experiment: Toxicity in CDF1 mouse allografted with mouse P388 cells assessed as change in weight at 6.4 mg/kg/day administered qd on day 1 and 5 (reference value: 3.4 g); format: organism-based; conditions: in vivo; method in brief: as §1
Escherichia coli [39] = experiment: Toxicity in Escherichia coli W1709(lambda) at 0.8 ug/ml; format: organism-based; conditions: in vivo

SMILES	T/C (P388 [1]) [%]	Activity (P388 [3])	Activity (Mus musculus [4]) [g]	Activity (P388 [5])	Activity (P388 [6])	T/C [7]	T/C (P388 [9]) [%]	Activity (Mus musculus [10]) [g]	Activity (Mus musculus [11]) [g]	Activity (Mus musculus [12]) [g]	Activity (P388 [13])	T/C [14]	T/C (P388 [15]) [%]	Activity (Mus musculus [16]) [g]	Activity (P388 [17])	T/C (P388 [18]) [%]	T/C [20]	Activity (P388 [21])	T/C [31]	T/C [32]	other results
CO[C@@]12[C@H](COC(N)=O)C3=C(C(=O)C(C)=C(N)C3=O)N1C[C@@H]1N[C@@H]12 [MITOMYCIN]	125	Active	-0.8	inactive	Active	2.7	270	0.1	-2.3	0.3	Active	6.6	175	0	inactive	130	17.6	inactive	–	–	Activity (Escherichia coli [2]): Toxic; Activity (P388 [8]): inactive; Activity (Mus musculus [19]): 0 g; Activity (P388 [22]): Active; T/C (P388 [23]): 175%; Activity (Escherichia coli [24]): Toxic; Activity (P388 [25]): Active; T/C (P388 [26]): 120%; Activity (P388 [27]): Active
COC1=C(C)C(=O)C2=C(C1=O)[C@@H](COC(N)=O)[C@@]1(OC)[C@H]3N[C@H]3CN21 [MITOMYCIN A]	130	Active	-2.6	inactive	Active	7.4	180	-3.1	-2.1	0.1	Active	31.1	155	-0.4	inactive	140	–	inactive	–	–	Activity (P388 [8]): inactive; Activity (Escherichia coli [28]): Toxic; Activity (Mus musculus [19]): 0.3 g; Activity (P388 [22]): Active; T/C (P388 [23]): 165%; Activity (Escherichia coli [24]): Toxic; Activity (P388 [25]): Active; Activity (P388 [29]): inactive; T/C (P388 [26]): 120%; Activity (P388 [27]): Active; Activity (P388 [30]): inactive
COC1=C(C)C(=O)c2c(c(COC(N)=O)c3n2CCC3O)C1=O (racemic)	–	–	–	–	–	–	–	–	–	–	–	–	–	–	–	–	–	–	6.9	2.9	–
CN[C@@H]1Cn2c3c(c(COC(N)=O)c2[C@H]1O)C(=O)C(OC)=C(C)C3=O (relative stereo)	–	–	–	–	–	–	–	–	–	–	–	–	–	–	–	–	–	–	7	2.4	–
CN[C@@H]1Cn2c3c(c(COC(N)=O)c2[C@@H]1O)C(=O)C(OC)=C(C)C3=O (relative stereo)	–	–	–	–	–	–	–	–	–	–	–	–	–	–	–	–	–	–	22.4	4.4	Activity (Escherichia coli [33]): Toxic; T/C [34]: 2
COC1=C(C)C(=O)C2=C(C1=O)[C@@H](COC(N)=O)[C@@]1(OC)[C@@H]3[C@H](CN21)N3C (some centres not stated) [N-METHYL-MITOMYCIN A]	115	Active	-0.3	inactive	Active	1.8	180	-1.6	-3.1	0.3	Active	3.7	145	0.9	inactive	130	8.2	inactive	–	–	Activity (P388 [35]): inactive; T/C [34]: 21.2; T/C (P388 [36]): 165%; Activity (P388 [37]): Active; Activity (Mus musculus [38]): -2.4 g; Activity (Escherichia coli [39]): Toxic; T/C (P388 [23]): 145%; Activity (P388 [25]): Active; Activity (P388 [29]): inactive; Activity (P388 [27]): Active
COC1=C(C)C(=O)c2c(c(COC(N)=O)c3n2C[C@H]2[C@@H]3N2C)C1=O (some centres not stated)	–	–	–	–	–	0.8	–	–	–	–	–	3	–	–	–	–	3.4	–	35.4	38.8	Activity (Escherichia coli [33]): Toxic
